Assay results published in ChEMBL document CHEMBL5058577, “EUbOPEN Chemogenomics Library 2 (Multiplex)” (2022).

System: Fibroblast
Experiment: Multiplex assay against human fibroblast
Type: toxicity, cell-based
Method in brief: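 Values for tubulin, mitochondrial-mass and membrane-permeability phenotypes are per cents of cells with healthy nuclei. These cells were identified by CellPathfinder machine-learning gating of live cells that had been stained at seeding with Hoechst33342, BioTracker Green Microtubule Cytoskeleton Dye, MitoTracker Red and Annexin V Alexa Fluor 680 and imaged on a CQ1 microscope at 37°C and 5% CO2 after compound addition. The gating first set Hoechst high-intensity objects apart from normal cells, then split normal cells into healthy, pyknosed or fragmented nuclei, and pyknosed cells into mitotic or apoptotic.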

[1] = 12 h, 1 µM, compound concentration 1 uM, replicate 1
[2] = 12 h, 1 µM, compound concentration 1 uM, replicate 2
[3] = 12 h, 10 µM, compound concentration 10 uM, replicate 1
[4] = 12 h, 10 µM, compound concentration 10 uM, replicate 2
[5] = 24 h, 1 µM, compound concentration 1 uM, replicate 1
[6] = 24 h, 1 µM, compound concentration 1 uM, replicate 2
[7] = 24 h, 10 µM, compound concentration 10 uM, replicate 1
[8] = 24 h, 10 µM, compound concentration 10 uM, replicate 2
[9] = 48 h, 1 µM, compound concentration 1 uM, replicate 1
[10] = 48 h, 1 µM, compound concentration 1 uM, replicate 2
[11] = 48 h, 10 µM, compound concentration 10 uM, replicate 1
[12] = 48 h, 10 µM, compound concentration 10 uM, replicate 2

## CN(C)C(=O)Cn1cc(-c2ccc(-c3nnc4ccccn34)cc2)cn1
[1]
  Population Apoptotic (%): 57%
  Population Fragmented Nuclei (%): 18%
  Population Healthy Nuclei (%): 60%
  Population Hoechst High Intensity Objects (%): 5%
  Population Membrane Permeable-Phenotype (%): 1%
  Population Mitochondria Different-Phenotype (%): 3%
  Population Mitotic Cells (%): 42%
  Population Normal (%): 94%
  Population Pyknosed Nuclei (%): 21%
  Population Tubulin-Different-Phenotype (%): 22%
  Total Cell Count: 139
[2]
  Population Apoptotic (%): 55%
  Population Fragmented Nuclei (%): 20%
  Population Healthy Nuclei (%): 58%
  Population Membrane Permeable-Phenotype (%): 7%
  Population Mitochondria Different-Phenotype (%): 7%
  Population Mitotic Cells (%): 44%
  Population Pyknosed Nuclei (%): 20%
  Population Tubulin-Different-Phenotype (%): 42%
  Total Cell Count: 152
[3]
  Population Apoptotic (%): 52%
  Population Fragmented Nuclei (%): 8%
  Population Healthy Nuclei (%): 63%
  Population Hoechst High Intensity Objects (%): 3%
  Population Membrane Permeable-Phenotype (%): 0%
  Population Mitochondria Different-Phenotype (%): 6%
  Population Mitotic Cells (%): 47%
  Population Normal (%): 96%
  Population Pyknosed Nuclei (%): 28%
  Population Tubulin-Different-Phenotype (%): 31%
  Total Cell Count: 140
[4]
  Population Apoptotic (%): 39%
  Population Fragmented Nuclei (%): 31%
  Population Healthy Nuclei (%): 38%
  Population Hoechst High Intensity Objects (%): 8%
  Population Membrane Permeable-Phenotype (%): 15%
  Population Mitochondria Different-Phenotype (%): 18%
  Population Mitotic Cells (%): 60%
  Population Normal (%): 91%
  Population Pyknosed Nuclei (%): 29%
  Population Tubulin-Different-Phenotype (%): 70%
  Total Cell Count: 123
[5]
  Population Apoptotic (%): 56%
  Population Fragmented Nuclei (%): 23%
  Population Healthy Nuclei (%): 60%
  Population Hoechst High Intensity Objects (%): 0%
  Population Membrane Permeable-Phenotype (%): 2%
  Population Mitochondria Different-Phenotype (%): 1%
  Population Mitotic Cells (%): 43%
  Population Normal (%): 99%
  Population Pyknosed Nuclei (%): 16%
  Population Tubulin-Different-Phenotype (%): 25%
  Total Cell Count: 144
[6]
  Population Apoptotic (%): 54%
  Population Hoechst High Intensity Objects (%): 4%
  Population Membrane Permeable-Phenotype (%): 4%
  Population Mitochondria Different-Phenotype (%): 3%
  Population Mitotic Cells (%): 45%
  Population Normal (%): 95%
  Population Tubulin-Different-Phenotype (%): 41%
  Total Cell Count: 142
[7]
  Population Apoptotic (%): 65%
  Population Fragmented Nuclei (%): 10%
  Population Healthy Nuclei (%): 65%
  Population Hoechst High Intensity Objects (%): 5%
  Population Membrane Permeable-Phenotype (%): 2%
  Population Mitochondria Different-Phenotype (%): 5%
  Population Mitotic Cells (%): 34%
  Population Normal (%): 94%
  Population Pyknosed Nuclei (%): 24%
  Population Tubulin-Different-Phenotype (%): 25%
  Total Cell Count: 140
[8]
  Population Apoptotic (%): 26%
  Population Fragmented Nuclei (%): 36%
  Population Healthy Nuclei (%): 40%
  Population Hoechst High Intensity Objects (%): 9%
  Population Membrane Permeable-Phenotype (%): 10%
  Population Mitochondria Different-Phenotype (%): 6%
  Population Mitotic Cells (%): 73%
  Population Normal (%): 90%
  Population Pyknosed Nuclei (%): 22%
  Population Tubulin-Different-Phenotype (%): 71%
  Total Cell Count: 126
[9]
  Population Apoptotic (%): 58%
  Population Fragmented Nuclei (%): 22%
  Population Healthy Nuclei (%): 61%
  Population Hoechst High Intensity Objects (%): 1%
  Population Membrane Permeable-Phenotype (%): 4%
  Population Mitochondria Different-Phenotype (%): 4%
  Population Mitotic Cells (%): 41%
  Population Normal (%): 98%
  Population Pyknosed Nuclei (%): 16%
  Population Tubulin-Different-Phenotype (%): 29%
  Total Cell Count: 151
[10]
  Population Apoptotic (%): 42%
  Population Fragmented Nuclei (%): 28%
  Population Healthy Nuclei (%): 52%
  Population Hoechst High Intensity Objects (%): 5%
  Population Membrane Permeable-Phenotype (%): 6%
  Population Mitochondria Different-Phenotype (%): 2%
  Population Mitotic Cells (%): 57%
  Population Normal (%): 94%
  Population Pyknosed Nuclei (%): 18%
  Population Tubulin-Different-Phenotype (%): 46%
  Total Cell Count: 147
[11]
  Population Apoptotic (%): 52%
  Population Fragmented Nuclei (%): 16%
  Population Healthy Nuclei (%): 66%
  Population Hoechst High Intensity Objects (%): 2%
  Population Membrane Permeable-Phenotype (%): 0%
  Population Mitochondria Different-Phenotype (%): 2%
  Population Mitotic Cells (%): 47%
  Population Normal (%): 97%
  Population Pyknosed Nuclei (%): 17%
  Population Tubulin-Different-Phenotype (%): 38%
  Total Cell Count: 137
[12]
  Population Apoptotic (%): 60%
  Population Fragmented Nuclei (%): 44%
  Population Healthy Nuclei (%): 47%
  Population Hoechst High Intensity Objects (%): 3%
  Population Membrane Permeable-Phenotype (%): 18%
  Population Mitochondria Different-Phenotype (%): 8%
  Population Mitotic Cells (%): 40%
  Population Normal (%): 96%
  Population Pyknosed Nuclei (%): 7%
  Population Tubulin-Different-Phenotype (%): 73%
  Total Cell Count: 131
